In ChEMBL document CHEMBL1144068, “Synthesis and biological evaluation of analogues of cryptolepine, an alkaloid isolated from the Suriname rainforest” (J Nat Prod, 1999):
The source made the active and inactive calls. The calls are words filed in the database; no cut-off is given here.

Tests used:
[1] = tested on: Saccharomyces cerevisiae; assay: Growth inhibition of Saccharomyces cerevisiae 1138 mutant by yeast bioassay; format: functional
[2] = tested on: M109; assay: Cytotoxicity against mouse M109 cells; format: functional, cell-based
How it was run: (§1)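 Cell-culture cytotoxicity in a 25-line panel by standard methods. Activity given as IC50 in µM.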

[3] = tested on: A2780; assay: Cell cycle arrest in human A2780 cells overexpressing wild type p53 by accumulation at G1 phase at 5 X respective cytotoxic IC50 after 24 hrs by FACS; format: functional, cell-based
How it was run: (§2)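 Flow cytometry (FACS) of A2780/p53wt cells after 24 h exposure at increasing multiples of each compound's own IC50, scored for G1 arrest and apoptosis; A2780/mutp53 cells run alongside.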

[4] = tested on: A2780; assay: Induction of apoptosis in human A2780 cells overexpressing wild type p53 at >5 X respective cytotoxic IC50 after 24 hrs; format: functional, cell-based; how it was run: as §2
[5] = tested on: Saccharomyces cerevisiae; assay: Growth inhibition of Saccharomyces cerevisiae 1353 mutant by yeast bioassay; format: functional
[6] = tested on: Saccharomyces cerevisiae; assay: Growth inhibition of Saccharomyces cerevisiae 1140 mutant by yeast bioassay; format: functional
[7] = Cytotoxicity against human OVACR3 cells; format: functional, cell-based; how it was run: as §1
[8] = tested on: A-431; assay: Cytotoxicity against human A431 cells; format: functional, cell-based; how it was run: as §1
[9] = tested on: MLF; assay: Cytotoxicity against MLF cells; format: cell-based; settings: Mus musculus; how it was run: as §1

Row | Compound | IC12 [1] [µg/mL] | other results
1 | Clc1c2ccccc2nc2c1oc1ccccc12 | > 400 | –
2 | C[n+]1c2ccccc2cc2[n-]c3ccccc3c21 [CRYPTOLEPINE] | 0.5 | –
3 | Ic1c2ccccc2nc2c1oc1ccccc12 | > 400 | –
4 | Cc1c2nc3ccccc3c-2[nH]c2ccccc12 | 50 | IC50 [2]: < 10000 nM
5 | CCn1c2ccccc2c2c1cc1ccccc1[n+]2C.O=S(=O)([O-])C(F)(F)F | 80 | –
6 | CCCC[n+]1c2ccccc2cc2[nH]c3ccccc3c21.[Br-] | > 400 | –
7 | O=Cc1c2ccccc2nc2c1[nH]c1ccccc12 | > 400 | –
8 | C[n+]1c2ccccc2cc2oc3ccccc3c21.[I-] | 400 | –
9 | O=c1c2c3ccccc3nc3c4ccccc4n(c(=O)c4c5ccccc5nc5c6ccccc6n1c54)c32 | > 400 | –
10 | c1ccc2nc3c(cc2c1)[nH]c1ccccc13 [QUINDOLINE] | 150 | –
11 | c1ccc(Cn2c3ccccc3c3nc4ccccc4cc32)cc1 | > 400 | –
12 | CC[n+]1c2ccccc2cc2[nH]c3ccccc3c21.[I-] | 40 | IC50 [2]: < 50000 nM
13 | COC(=O)c1c2ccccc2nc2c1[nH]c1ccccc12 | 40 | IC50 [2]: < 10000 nM
14 | Cn1c2ccccc2c2c1cc1ccccc1[n+]2C.O=S(=O)([O-])C(F)(F)F | 5 | IC50 [2]: < 10000 nM
15 | O=C(O)c1c2nc3ccccc3c-2[nH]c2ccccc12 | > 400 | –
16 | CC(CO)(CO)NCc1c2ccccc2nc2c1[nH]c1ccccc12 | > 400 | –
17 | C[n+]1c2ccccc2cc2[nH]c3ccccc3c21 [listing 1 of 2 here] | – | Activity [3]: Active; Activity [4]: Dose-dependent effect

Row | Compound | IC12 [1] [µg/mL] | other results
18 | O=C(OCCOC(=O)c1c2ccccc2nc2c1[nH]c1ccccc12)c1c2ccccc2nc2c1[nH]c1ccccc12 | > 400 | –
19 | OCc1c2ccccc2nc2c1[nH]c1ccccc12 | 125 | –
20 | C[n+]1c2ccccc2cc2[n-]c3ccccc3c21.Cl [CRYPTOLEPINE HYDROCHLORIDE] | 0.6 | IC50 [2]: < 1 µg/mL; IC12 [5]: 0.6 µg/mL; IC12 [6]: 0.6 µg/mL
21 | CCCn1c2ccccc2c2c1cc1ccccc1[n+]2C.O=S(=O)([O-])C(F)(F)F | 125 | –
22 | C[n+]1c2ccccc2cc2[nH]c3ccccc3c21 [listing 2 of 2 here] | – | IC50 [2]: < 1000 nM; IC50 [7]: 500 nM; IC50 [8]: 340 nM; IC50 [9]: 4900 nM
23 | CC(=O)n1c2ccccc2c2c1cc1ccccc1[n+]2C.[Cl-] | 5 | IC50 [2]: < 1000 nM; IC50 [7]: 500 nM; Activity [3]: Active; Activity [4]: Dose-dependent effect; IC50 [8]: 340 nM; IC50 [9]: 4900 nM
24 | C=CCn1c2ccccc2c2c1cc1ccccc1[n+]2C.O=S(=O)([O-])C(F)(F)F | 200 | –
25 | c1ccc2nc3c(cc2c1)oc1ccccc13 | > 400 | –
26 | CC(=O)n1c2ccccc2c2nc3ccccc3cc21 | 80 | –
27 | O=c1c2ccccc2[nH]c2c1oc1ccccc12 | > 400 | –
28 | NC(=O)c1c2cc(Br)ccc2nc2c1[nH]c1ccccc12 | 400 | –
29 | O=C1OCc2c3ccccc3nc3c4ccccc4n1c23 | 50 | IC50 [2]: < 10000 nM
30 | O=C(OCCO)c1c2ccccc2nc2c1[nH]c1ccccc12 | > 400 | –
31 | C[n+]1c2ccccc2cc2[nH]c3ccccc3c21.[I-] [CRYPTOLEPTINE IODIDE] | 1.5 | –
32 | CCCCn1c2ccccc2c2c1cc1ccccc1[n+]2C.O=S(=O)([O-])C(F)(F)F | 90 | –
33 | COC(=O)c1c2cc(Br)ccc2nc2c1[nH]c1ccccc12 | 100 | –
34 | CCC[n+]1c2ccccc2cc2[nH]c3ccccc3c21.[I-] | 400 | –
